Data published in ChEMBL document CHEMBL1124026, “Nitrosoimidazoles: highly bactericidal analogues of 5-nitroimidazole drugs” (J Med Chem, 1988).
Values after ≈ are worked out from the molar mass of the structure shown.

Assays:
[1] = Half-life measured on Escherichia coli SR58 in BHI medium; value ranges from 1-3; format: ADME, organism-based; conditions: Escherichia coli SR58 culture
[2] = Half-life measured on Bacteroides fragilis in BHIS medium; format: ADME, organism-based; conditions: Bacteroides fragilis culture
[3] = Half-life measured in 0.1 M KPO4 buffer at PH 7; format: ADME; conditions: 0.1 M potassium phosphate buffer
Outline: (§1)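 Decay followed as loss of UV absorbance at each compound's absorbance maximum in 0.1 M potassium phosphate, pH 7.0, 0.05–1.0 mM compound. Decay first order; half-life taken as time to 50% absorbance loss, from linear regression, given as mean ± standard deviation.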

Escherichia coli [4] = assay: Minimum inhibitory concentration measured against Escherichia coli EE349 strain (UvrB- Rec+); format: functional
Outline: (§2)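 Compounds serially diluted 2-fold in BHIS medium containing 5% Me2SO. Each well inoculated with bacteria from a stationary-phase culture, suspension at 10^7 cfu/mL. Incubated anaerobically at 37 °C in Gaspak jars; growth read after 17 h.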

Escherichia coli [5] = assay: Minimum inhibitory concentration measured against Escherichia coli EE128 strain (Uvr+ RecA-); format: functional; outline: as §2
Bacteroides fragilis = assay: Minimum inhibitory concentration measured against Bacteroides fragilis strain; format: functional; outline: as §2
Escherichia coli [6] = assay: Minimum inhibitory concentration measured against Escherichia coli SR58 strain (RecA- UvrB-); format: functional; outline: as §2
Escherichia coli [7] = assay: Minimum inhibitory concentration measured against Escherichia coli AB1885 strain (UvrB- Rec+); format: functional; outline: as §2
Escherichia coli [8] = assay: Minimum inhibitory concentration measured against Escherichia coli AB1157 strain (Uvr+ Rec+); format: functional; outline: as §2
Clostridium perfringens = assay: Minimum inhibitory concentration measured against Clostridium perfringens strain; format: functional
Outline: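 Twofold serial dilutions in BHIS medium with 5% Me2SO; each well inoculated with stationary-phase bacterial suspension (10^7 cfu/mL). Plates incubated anaerobically at 37 °C in Gaspak jars; growth scored after 17 h.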

[9] = Half-life measured on Escherichia coli SR58 in BHI medium; value ranges from 3-4; format: ADME, organism-based; conditions: Escherichia coli SR58 culture
[10] = Half-life measured in BHI spent medium; format: ADME
Outline: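 Spent BHI medium prepared by removing E. coli by centrifugation and filtration after maximal logarithmic growth. Compound at 0.05–1.0 mM; UV absorbance at its maximum followed. First-order half-life (time to 50% absorbance loss) from linear regression, mean ± standard deviation.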

[11] = Half-life measured in 0.1 M KPO4 buffer atPH 7; format: ADME; conditions: 0.1 M potassium phosphate buffer, pH 7; outline: as §1
[12] = Half-life measured on Escherichia coli SR58 in BHI medium; value ranges from 4-6; format: ADME, organism-based; conditions: Escherichia coli SR58 culture

| Structure (SMILES) | half-life [1] | half-life [2] | half-life [3] | MIC (Escherichia coli [4]) | MIC (Escherichia coli [5]) | MIC (Bacteroides fragilis) | MIC (Escherichia coli [6]) | MIC (Escherichia coli [7]) | MIC (Escherichia coli [8]) | MIC (Clostridium perfringens) | half-life [9] | half-life [10] | half-life [11] | half-life [12] |
| --- | --- | --- | --- | --- | --- | --- | --- | --- | --- | --- | --- | --- | --- | --- |
| O=Nc1[nH]cnc1-c1ccccc1 | 1 min | < 2 min | 330 min |  |  |  |  |  |  |  |  |  |  |  |
| Cn1cnc(-c2ccccc2)c1[N+](=O)[O-] |  |  |  | 100 µM (≈ 20.3 µg/mL) | 30 µM (≈ 6.1 µg/mL) | < 2 µM | 8 µM (≈ 1.63 µg/mL) | > 500 µM | > 500 µM | 15 µM (≈ 3.05 µg/mL) |  |  |  |  |
| Cn1cnc(-c2ccccc2)c1N=O |  | < 2 min | 540 min |  |  |  |  |  |  |  | 3 min | 40 min |  |  |
| Cn1cnc(N=O)c1-c1ccccc1 |  | < 2 min |  |  |  |  |  |  |  |  |  | 160 min | > 600 min | 4 min |
| Cn1cnc([N+](=O)[O-])c1-c1ccccc1 |  |  |  | ≥ 500 µM | > 500 µM | 500 µM (≈ 102 µg/mL) | 500 µM (≈ 102 µg/mL) | > 500 µM | > 500 µM | > 500 µM |  |  |  |  |
| O=[N+]([O-])c1[nH]cnc1-c1ccccc1 |  |  |  |  |  | 30 µM (≈ 5.68 µg/mL) | 130 µM (≈ 24.6 µg/mL) | > 500 µM | > 500 µM | 250 µM (≈ 47.3 µg/mL) |  |  |  |  |
| Cc1ncc([N+](=O)[O-])n1CCO [METRONIDAZOLE] |  |  |  | > 600 µM | 600 µM (≈ 103 µg/mL) | 6 µM (≈ 1.03 µg/mL) | 100 µM (≈ 17.1 µg/mL) | > 500 µM | > 500 µM | 13 µM (≈ 2.23 µg/mL) |  |  |  |  |
